Here are results for one compound from ChEMBL document CHEMBL4371095, “Triazole-Based Inhibitors of the Wnt/β-Catenin Signaling Pathway Improve Glucose and Lipid Metabolisms in Diet-Induced Obese Mice” (J Med Chem, 2019).

Activity calls are given as the source filed them. No cut-off for these calls is given here.

The subject of series [1] is Mus musculus. In words: Decrease in body weight gain in high fat diet fed C57BL/6J mouse at 40 mg/kg, ip administered every 2 days for 11 weeks. The series is classed as functional, organism-based. The essentials: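 Male mice, 8 weeks old, 24–27 g, given a 45% kcal fat diet for 6 weeks, then dosed i.p. every 2 days in corn oil vehicle with the diet continued. Sacrifice was about 24 h after the last dose. Liver was examined by H&E. Liver and serum triglyceride were measured by kit. Serum chemistry was included, and liver/body weight ratio was calculated.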

Series [2] addresses Axin-1 (Homo sapiens) (UniProt O15169). In words: Binding affinity to Axin1 (unknown origin) by SPR analysis.
The nature of series [3]: Toxicity in high fat diet fed C57BL/6J mouse assessed as serum LDH level at 40 mg/kg, ip administered every 2 days for 11 weeks (reference value: 469 +/- 67 U/L). The series is classed as organism-based. As to conditions: in vivo.
In series [4] the test system is HEK293. The series can be described thus: Inhibition of Wnt/beta-catenin/Axin signaling (unknown origin) expressed in HEK293 cells assessed as increase in Axin binding to beta-catenin after 12 hrs by immunoprecipitation method. The class given is cell-based. The settings on record: Homo sapiens.
The test system of series [5] is HEK293. The series can be described thus: Growth inhibition of unstimulated HEK293 cells up to 100 uM after 72 hrs by CellTiter-Fluor assay. The series is classed as cell-based. As to conditions: human, hek293, 72 h. The essentials:
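Unstimulated HEK293 cells were plated at 3.5×10^5/well and grown for 24 h, then incubated with compound for 72 h. Viability was read with CellTiter-Fluor.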

A short description of series [6]: Toxicity in high fat diet fed C57BL/6J mouse assessed as serum BUN level at 40 mg/kg, ip administered every 2 days for 11 weeks (reference value: 17.3 +/- 0.5 mg/dl). The class given is organism-based. The settings on record: in vivo.
Series [7] can be described thus: Toxicity in high fat diet fed C57BL/6J mouse assessed as serum uric acid level at 40 mg/kg, ip administered every 2 days for 11 weeks (reference value: 6.3 +/- 0.5 mg/dl). As to conditions: in vivo. The series is classed as organism-based.
In series [8] the test system is Mus musculus. The series can be described thus: Effect on hepatic SCD1 mRNA level in normal chow diet fed C57BL/6J mouse at 40 mg/kg, ip administered every 2 days for 11 weeks by qPCR analysis. The series is classed as ADME, organism-based. As to conditions: in vivo. The gist of the method: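 Male mice, 8 weeks old, kept on normal chow throughout and dosed i.p. every 2 days in corn oil vehicle for 11 weeks. Body weight gain, liver/body weight ratio, and liver mRNA of the indicated genes were measured at sacrifice; mean ± SEM, n = 5 per group where stated.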

Series [9] has as its system HEK293. The series can be described thus: Inhibition of Wnt/beta-catenin signaling (unknown origin) expressed in Axin1 knock down HEK293 cells harboring TCF/LEF-responsive luciferase assessed as luminescence at 20 nM measured after 24 hrs by luciferase reporter gene assay relative to control. The class given is cell-based. Details: scale not given: the % may be the effect or the level left. As to conditions: Homo sapiens. The essentials: (§1)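 HEK293 cells were transfected with siRNA against GSK3β, Axin or CK1α using RNAiMAX for 36 h. Cells were then treated with or without compound at 20 nM for 24 h, and TCF/LEF luciferase reporter activity was read.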

Series [10] has as its system HEK293. In words: Inhibition of Wnt/beta-catenin signaling (unknown origin) expressed in GSK3beta knock down HEK293 cells harboring TCF/LEF-responsive luciferase assessed as luminescence at 20 nM measured after 24 hrs by luciferase reporter gene assay relative to control. More on the design: scale not given: the % may be the effect or the level left. The settings on record: Homo sapiens. The series is classed as cell-based. The gist of the method:
as §1

In series [11] the test system is HEK293. The series can be described thus: Inhibition of Wnt (unknown origin)/FLAG-tagged human beta-catenin S33Y mutant signaling expressed in HEK293 cells harboring TCF/LEF-responsive luciferase at 100 nM measured after 24 hrs by luciferase reporter gene assay. The class given is cell-based. The gist of the method:
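HEK293 cells were transfected for 16 h with TOPFlash or FOPFlash, Renilla, and pcDNA3 wild-type or S33Y β-catenin. Compound was then added for a further 24 h. Firefly/Renilla dual-luciferase ratio was the read-out.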

The nature of series [12]: Toxicity in high fat diet fed C57BL/6J mouse assessed as serum ALT level at 40 mg/kg, ip administered every 2 days for 11 weeks (reference value: 63.3 +/- 26.9 U/L). The settings on record: in vivo. The class given is organism-based.
Series [13] has as its system HEK293. The series can be described thus: Inhibition of Wnt3a activated Wnt/beta-catenin/Axin signaling (unknown origin) expressed in HEK293 cells assessed as degradation of beta-catenin by measuring decrease in beta-catenin protein expression at 1 to 10 uM after 2 hrs by Western blot method. The series is classed as cell-based. As to conditions: Homo sapiens. The gist of the method:
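HEK293 cells stimulated with WNT3a were treated with compound for 2 h. Cells were lysed in 10 mM HEPES, 100 μM EDTA, 10 mM KCl, 0.5% NP40, protein was quantified by BCA, and β-catenin and Axin1 were resolved on 10% SDS-PAGE and immunoblotted.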

The nature of series [14]: Cmax in mouse at 10 mg/kg, po administered as single dose by LC-MS analysis. The settings on record: in vivo. Details: dose 10 mg/kg, route oral. The class given is ADME, organism-based. The gist of the method: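 Compound was dissolved at 1 mg/ml in 10% Kolliphor EL and 10% polyethylene glycol in saline. Ten mice were split into intravenous and oral groups and given a single 10 mg/kg dose. Tail-vein blood was sampled at several time points and analysed by LC/MS/MS.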

The subject of series [15] is HepG2. The series can be described thus: Inhibition of Wnt/beta-catenin deletion mutant signaling in human HepG2 cells at 50 nM after 24 hrs by luciferase reporter gene assay. The series is classed as cell-based. The essentials: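 HepG2 cells carry the CTNNB1 Δ25–140 deletion and were transfected with the TCF/LEF luciferase reporter constructs. Compound was applied and reporter luminescence measured; mean ± S.D., n = 3.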

In series [16] the test system is Mus musculus. The series can be described thus: Decrease in hepatic SREBP1 mRNA level in high fat diet fed C57BL/6J mouse at 40 mg/kg, ip administered every 2 days for 11 weeks by qPCR analysis. The class given is functional, organism-based. The essentials: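 Male mice, 8 weeks old, fed a 45% kcal fat diet for 6 weeks, then dosed i.p. every 2 days in corn oil vehicle for 11 weeks. Liver mRNA of the indicated genes was quantified at sacrifice; mean ± SEM, n = 5 per group.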

The target in series [17] is Glycogen synthase kinase-3 beta (Homo sapiens, UniProt P49841). In words: Binding affinity to recombinant full length human N-terminal GST-tagged GSK3beta expressed in sf9 cells by SPR analysis. The gist of the method:
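Recombinant GST-tagged human GSK3β. Binding was measured by surface plasmon resonance at a biosensor core facility, and K_D was determined.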

Series [18] is filed under the species Mus musculus. The series can be described thus: Inhibition of Wnt/beta-catenin/Axin signaling in mouse hepatocytes assessed as decrease in ACOT4 mRNA level at 5 uM by qPCR analysis. The class given is cell-based. The gist of the method:
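Normal mouse hepatocytes were treated with 5 μM compound, and lipogenic and gluconeogenic gene mRNA was measured by qPCR; mean ± S.D. of triplicates.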

Chain of Axin-1 (Homo sapiens) (O15169 whole entry): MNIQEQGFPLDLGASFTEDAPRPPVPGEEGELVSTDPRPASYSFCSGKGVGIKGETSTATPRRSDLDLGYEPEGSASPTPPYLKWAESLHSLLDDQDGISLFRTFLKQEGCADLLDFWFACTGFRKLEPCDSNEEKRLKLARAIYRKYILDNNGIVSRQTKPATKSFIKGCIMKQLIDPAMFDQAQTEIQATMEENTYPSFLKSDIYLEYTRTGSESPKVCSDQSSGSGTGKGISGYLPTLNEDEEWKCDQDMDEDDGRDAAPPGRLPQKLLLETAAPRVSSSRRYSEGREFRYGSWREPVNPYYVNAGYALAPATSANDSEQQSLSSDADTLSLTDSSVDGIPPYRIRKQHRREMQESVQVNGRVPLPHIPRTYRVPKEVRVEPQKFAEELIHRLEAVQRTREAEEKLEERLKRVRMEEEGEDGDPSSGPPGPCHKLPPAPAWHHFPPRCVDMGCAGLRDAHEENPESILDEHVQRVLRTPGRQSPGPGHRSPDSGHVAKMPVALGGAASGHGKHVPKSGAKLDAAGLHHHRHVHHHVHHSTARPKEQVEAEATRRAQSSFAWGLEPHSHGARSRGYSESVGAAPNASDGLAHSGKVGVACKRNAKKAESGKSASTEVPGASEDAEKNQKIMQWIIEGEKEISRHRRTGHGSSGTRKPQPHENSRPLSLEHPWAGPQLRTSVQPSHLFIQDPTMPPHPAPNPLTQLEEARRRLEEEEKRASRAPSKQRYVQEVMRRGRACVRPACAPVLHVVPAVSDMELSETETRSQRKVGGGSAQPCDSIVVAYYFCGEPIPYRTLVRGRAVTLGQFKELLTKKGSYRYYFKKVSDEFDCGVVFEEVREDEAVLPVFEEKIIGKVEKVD
Chain of Glycogen synthase kinase-3 beta (P49841 whole entry): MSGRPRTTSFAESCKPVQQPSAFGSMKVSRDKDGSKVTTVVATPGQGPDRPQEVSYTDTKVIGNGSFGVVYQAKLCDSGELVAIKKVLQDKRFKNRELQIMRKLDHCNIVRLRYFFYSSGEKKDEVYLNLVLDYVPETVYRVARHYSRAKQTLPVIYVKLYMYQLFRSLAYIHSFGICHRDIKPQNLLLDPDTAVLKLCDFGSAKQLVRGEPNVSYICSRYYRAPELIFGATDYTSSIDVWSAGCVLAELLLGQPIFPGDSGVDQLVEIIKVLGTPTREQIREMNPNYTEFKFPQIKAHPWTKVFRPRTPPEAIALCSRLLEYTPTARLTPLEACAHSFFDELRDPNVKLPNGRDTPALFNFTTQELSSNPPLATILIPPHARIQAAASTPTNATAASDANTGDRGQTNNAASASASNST

With `Cc1ccccc1-n1nnc(C(=O)Nc2ccc3ccccc3n2)c1C`, the result in series [1] and in series [16] was Active. The result in series [2] was inactive. For the same compound, the Activity in series [3] was 313 U/L; in [6], 14.8 mg/dL; in series [7], 4.8 mg/dL; in [8], “Non-Toxic”; in series [9], 41%; in [10], 69%. In series [12], the Activity stood at 21 U/L. The inhibition result in [4], in [11], in series [13] and in series [18] was “Active” each time. For the same compound, the “growth inhibition (GI)” value in [5] is given as “Non-Toxic”. The compound also registered a Cmax in series [14] of 2200 ng/mL. The inhibition entry in [15] is “inactive”. For the same compound, in [17], the Kd was found to be 4.3 µM.
